Measured values collected from several papers.
Lines come from different studies, so protocols differ.
FLT3 K663Q: Receptor-type tyrosine-protein kinase FLT3 (FLT3, Homo sapiens, UniProt P36888, K663Q)
FLT3 D835Y: Receptor-type tyrosine-protein kinase FLT3 (FLT3, Homo sapiens, UniProt P36888, D835Y)
FLT3 D835H: Receptor-type tyrosine-protein kinase FLT3 (FLT3, Homo sapiens, UniProt P36888, D835H)
FLT3: Receptor-type tyrosine-protein kinase FLT3 (FLT3, Homo sapiens, UniProt P36888)
FLT3 D835V/ITD: Receptor-type tyrosine-protein kinase FLT3 (FLT3, Homo sapiens, UniProt P36888, D835V/ITD)
FLT3 R834Q: Receptor-type tyrosine-protein kinase FLT3 (FLT3, Homo sapiens, UniProt P36888, R834Q)
FLT3 D835V: Receptor-type tyrosine-protein kinase FLT3 (FLT3, Homo sapiens, UniProt P36888, D835V)
FLT3 N841I: Receptor-type tyrosine-protein kinase FLT3 (FLT3, Homo sapiens, UniProt P36888, N841I)
FLT3 autoinhibited: Receptor-type tyrosine-protein kinase FLT3, autoinhibited (FLT3, Homo sapiens, UniProt P36888)

| SMILES | target | effect on | method | tested at | remaining binding [%] |
| --- | --- | --- | --- | --- | --- |
| Nc1ncc2c(n1)-c1c([nH]c3ccc(C#CC4CC4)cc13)CCCC2 | FLT3 K663Q | binding | competition with immobilised ligand | 1 µM | 77 |
| CN(CCCC(F)(F)F)c1nccc(-c2cnn3ncccc23)n1 | FLT3 D835Y | binding |  | 1 µM | 76 |
| O=C(c1ccc(Nc2ncc(Cl)c(-c3cc4ccccc4s3)n2)cc1)N1CCC(N2CCCC2)CC1 | FLT3 D835H | binding | competition with immobilised ligand | 1 µM | 2.4 |
| O=C(Nc1c[nH]nc1C(=O)NC1CCNCC1)c1cc(F)cc(F)c1 | FLT3 | binding | competition with immobilised ligand | 1 µM | 100 |
| CC(C)CC(=O)N1CCc2nc(-c3ccc(Br)cc3)nc(N(C)Cc3ccccc3)c2C1 | FLT3 K663Q | cell-free assay | competition with immobilised ligand | 0.1 µM | 100 |
| O=C(c1ccc(Nc2ncc(Cl)c(-c3ccc(Cl)s3)n2)cc1)N1CCC(N2CCCC2)CC1 | FLT3 D835V/ITD | binding | competition with immobilised ligand | 1 µM | 1.1 |
| NS(=O)(=O)c1cc(NC(=O)C2(c3ccccc3Cl)CC2)ccc1Oc1cccc(Cl)c1 | FLT3 K663Q | cell-free assay | competition with immobilised ligand | 1 µM | 100 |
| CN1CCN(c2ccc(Nc3nccc(-c4cccc([N+](=O)[O-])c4)n3)cc2C(F)(F)F)CC1 | FLT3 K663Q | binding |  | 10 µM | 0.2 |
| O=C(NCc1ncc(C(F)(F)F)cc1Cl)c1ccc2c(c1)C1(CCS(=O)(=O)CC1)[C@H](C1CC1)N2S(=O)(=O)c1ccc(F)cc1 | FLT3 R834Q | cell-free assay | competition with immobilised ligand | 1 µM | 90 |
| CN1CCN(c2ccc(Nc3nccc(-c4ccccc4)n3)cc2C(F)(F)F)CC1 | FLT3 K663Q | binding |  | 10 µM | 0.35 |
| O=C(O)[C@H]1[C@H](Cn2nnc3ccccc3c2=O)CC[C@@H]1C(=O)c1ccc(OCCC2CCOCC2)cc1 | FLT3 R834Q | cell-free assay | competition with immobilised ligand | 1 µM | 96 |
| c1cnn2ncc(-c3ccnc(N4CCC45COC5)n3)c2c1 | FLT3 D835V | binding |  | 1 µM | 20 |
| O=C(NCC1CCOCC1)c1n[nH]cc1NC(=O)c1c(F)cccc1F | FLT3 D835Y | binding | competition with immobilised ligand | 1 µM | 89 |
| O=C(NCCCN1CCOCC1)c1ccc(Nc2ncc(Cl)c(-c3ccc(Cl)s3)n2)cc1 | FLT3 D835Y | binding | competition with immobilised ligand | 1 µM | 1.8 |
| O=C(NCCCC1CCCCC1)c1ccc(CNC(=O)c2cnn(-c3ccccc3)c2C(F)(F)F)cc1 | FLT3 D835V/ITD | cell-free assay | competition with immobilised ligand | 0.1 µM | 100 |
| COc1ccnn2ncc(-c3ccnc(N(C)C)n3)c12 | FLT3 D835V | binding |  | 1 µM | 81 |
| c1cncc(-c2cccc(Nc3nccc(NC4CCCCC4)n3)c2)c1 | FLT3 N841I | binding | competition with immobilised ligand | 10 µM | 1.6 |
| CCN1CCN(Cc2ccc(C(=O)Nc3ccc(C)c(Oc4ccc5c(c4)CC(=O)N5)c3)cc2C(F)(F)F)CC1 | FLT3 N841I | binding | competition with immobilised ligand | 1 µM | 81 |

| SMILES | target | effect on | method | tested at | remaining binding [%] |
| --- | --- | --- | --- | --- | --- |
| FC(F)(F)Oc1cccc(-c2cnc3ccc(-c4ccncc4)nn23)c1 | FLT3 | cell-free assay | competition with immobilised ligand | 5 µM | 3.6 |
| F[C@@H]1CCN(c2nccc(-c3cnn4ncccc34)n2)C1 | FLT3 autoinhibited | binding |  | 1 µM | 100 |
| CNC(=O)[C@@H]1CC[C@@H](n2c(-c3ccc4cnccc4c3)nc3ccc(C(=O)NCc4cccc(C(N)=O)c4)cc32)C1 | FLT3 D835Y | binding | competition with immobilised ligand | 1 µM | 100 |
| O=C(Nc1cnc(Oc2ccc(F)cc2)nc1)N1CCc2ncccc2[C@@H]1c1ccc(F)cc1 | FLT3 autoinhibited | cell-free assay | competition with immobilised ligand | 1 µM | 90 |
| Cc1cnc(Nc2ccc(C(=O)N3CCC(N4CCCC4)CC3)cc2)nc1-c1cc2ccccc2s1 | FLT3 autoinhibited | binding | competition with immobilised ligand | 1 µM | 9.5 |
| COc1cnc(Nc2cccc(S(N)(=O)=O)c2)nc1N1CCN(c2ccccc2)C(=O)C1 | FLT3 D835H | binding | competition with immobilised ligand | 1 µM | 93 |
| C=CC(=O)N1CCC(C(=O)NCC(=O)N2CCN(c3nc(-c4cnc(N)nc4C(F)F)nc(N4CCOCC4)n3)CC2)CC1 | FLT3 autoinhibited | binding | competition with immobilised ligand | 1 µM | 99 |
| COc1ncc2cc3ccccc3nc2c1C#N | Receptor-type tyrosine-protein kinase FLT3 (FLT3, Homo sapiens, UniProt P36888, ITD) | cell-free assay | competition with immobilised ligand | 5 µM | 94 |
| CC1CCCN1c1nccc(-c2cnn3ncccc23)n1 (centres unmarked) | FLT3 N841I | binding |  | 1 µM | 75 |
| O=C(c1ccc(Nc2nccc(-c3cc4ccccc4s3)n2)cc1)N1CCC(N2CCCC2)CC1 | FLT3 R834Q | binding | competition with immobilised ligand | 1 µM | 30 |
| C[C@@H](c1ccc(-n2cnc3c(N)ncnc32)cc1)N1CCc2nn(C)c(Cc3ccccc3)c2C1=O | FLT3 R834Q | binding | competition with immobilised ligand | 0.1 µM | 88 |
| O=C(NCCCN1CCOCC1)c1ccc(Nc2nccc(-c3cc4ccccc4s3)n2)cc1 | FLT3 D835H | binding | competition with immobilised ligand | 1 µM | 30 |
| N[C@H]1CCN(c2nccc(-c3cnn4ncccc34)n2)C1 | FLT3 D835V | binding |  | 1 µM | 61 |
| O=C(Nc1ccc(Oc2ccc(F)cc2)cc1)N1CCc2ncccc2[C@H]1c1ccc(F)cc1 | FLT3 autoinhibited | cell-free assay | competition with immobilised ligand | 1 µM | 100 |
| C[C@H]1CCN(c2nccc(-c3cnn4ncccc34)n2)C1 | FLT3 | binding |  | 1 µM | 81 |
| C[C@H](c1ccc(F)cc1)N(Cc1cccc(C(=O)O)c1)C(=O)c1cnc2ccccc2c1 | FLT3 D835V | cell-free assay | competition with immobilised ligand | 1 µM | 98 |
| COc1cnc(Nc2cccc(S(N)(=O)=O)c2)nc1N1CCN(c2ccccc2)CC1 | FLT3 D835V | binding | competition with immobilised ligand | 1 µM | 49 |
